Assay outcomes (PubChem)
Only some compounds are listed: those with a hit (about 1% of all), similar ones and a draw of the others.
PKD1 inh: inhibitors of human PKD1 kinase, biochemical, fluorescence polarization. PKD1 kinase fluorescence polarization assay. actives 0.056% (n = 200,000). AID 797, 2007. inhibition, % (no concentration beside the values). Serine/threonine-protein kinase D1 (Homo sapiens), Q15139; in the data active means inhibition above about 50%
MT stabilize HCS: microtubule stabilizers in HeLa cells, primary screen, imaging, high-content imaging | HeLa tubulin immunostaining HCS, 24 h; share of cells brighter than vehicle mean+2SD | % tubulin-high responders, % at 10 µM | actives 0.83% (n = 200,000) | AID 2205, 2009;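 active means plate Z-score above 3 for both tubulin-high and condensed-nucleus cell shares, with cell loss under 80%, at 10 µM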;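 further: anti alpha tubulin signal scored within the nucleus-defined area of each cell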
bCat nuc transl: modulators of beta-catenin nuclear translocation, primary screen, imaging, HeLa cells, immunofluorescence, high-content; nuclear translocation activity, % at 5 µM; actives 0.3% (n = 190,000); AID 1665, 2009;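 active means nuclear translocation activity above 50% at 5 µM, with a well cell count of 50 or more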;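 further: per-cell ratio of nuclear to cytoplasmic median beta-catenin stain intensity; plate controls were DMSO negative control for no effect and GSK-3 inhibitor IX positive control for full effect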
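System: Human HeLa cells, endogenous beta-catenin | Compound dosing: 5 µM primary, 0.02–20 µM confirmation | Timing: 24 h compound exposure at 37°C, 5% CO2 | Measured by: Fluorescence imaging of beta-catenin antibody stain plus DAPI | Read-out basis: % activation of per-cell nuclear versus cytoplasmic median beta-catenin signal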
ABCG2 block: ABCG2 efflux pump inhibitors, primary screen, multiplex with ABCB1, IgMXP3 cells, flow cytometry; Broad substrate specificity ATP-binding cassette transporter ABCG2 (Homo sapiens), Q9UNQ0; JC-1 efflux; inhibition, % at 6.6 µM; actives 0.1% (n = 190,000); AID 1325, 2008;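 active means inhibition above 80%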;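 further: 0% = DMSO and 100% = nicardipine control wells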
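Test system: ABCG2 IgMXP3 and barcoded ABCB1 CCRF-Adr cell mix; Schedule: cells with compound and JC-1, 10 min at 25 °C, rotating, no wash; Technique: flow cytometry of retained JC-1 fluorescence; Measure: % inhibition of efflux relative to nicardipine and DMSO; Controls: nicardipine high and DMSO low controls.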
ABCB1 inh: ABCB1 efflux pump inhibitors, primary screen, cell-based, multiplex, flow cytometry, ABCG2 counter-screen; ATP-dependent translocase ABCB1 (Homo sapiens), P08183; CCRF-Adr cells, JC-1 efflux; inhibition, % at 6.6 µM; actives 0.067% (n = 190,000); in the data active means inhibition above about 40%;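 further: 0% = vehicle and 100% = reference inhibitor; higher value means more JC-1 retained so stronger ABCB1 efflux block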
Target sequence (P08183 whole entry, looked up): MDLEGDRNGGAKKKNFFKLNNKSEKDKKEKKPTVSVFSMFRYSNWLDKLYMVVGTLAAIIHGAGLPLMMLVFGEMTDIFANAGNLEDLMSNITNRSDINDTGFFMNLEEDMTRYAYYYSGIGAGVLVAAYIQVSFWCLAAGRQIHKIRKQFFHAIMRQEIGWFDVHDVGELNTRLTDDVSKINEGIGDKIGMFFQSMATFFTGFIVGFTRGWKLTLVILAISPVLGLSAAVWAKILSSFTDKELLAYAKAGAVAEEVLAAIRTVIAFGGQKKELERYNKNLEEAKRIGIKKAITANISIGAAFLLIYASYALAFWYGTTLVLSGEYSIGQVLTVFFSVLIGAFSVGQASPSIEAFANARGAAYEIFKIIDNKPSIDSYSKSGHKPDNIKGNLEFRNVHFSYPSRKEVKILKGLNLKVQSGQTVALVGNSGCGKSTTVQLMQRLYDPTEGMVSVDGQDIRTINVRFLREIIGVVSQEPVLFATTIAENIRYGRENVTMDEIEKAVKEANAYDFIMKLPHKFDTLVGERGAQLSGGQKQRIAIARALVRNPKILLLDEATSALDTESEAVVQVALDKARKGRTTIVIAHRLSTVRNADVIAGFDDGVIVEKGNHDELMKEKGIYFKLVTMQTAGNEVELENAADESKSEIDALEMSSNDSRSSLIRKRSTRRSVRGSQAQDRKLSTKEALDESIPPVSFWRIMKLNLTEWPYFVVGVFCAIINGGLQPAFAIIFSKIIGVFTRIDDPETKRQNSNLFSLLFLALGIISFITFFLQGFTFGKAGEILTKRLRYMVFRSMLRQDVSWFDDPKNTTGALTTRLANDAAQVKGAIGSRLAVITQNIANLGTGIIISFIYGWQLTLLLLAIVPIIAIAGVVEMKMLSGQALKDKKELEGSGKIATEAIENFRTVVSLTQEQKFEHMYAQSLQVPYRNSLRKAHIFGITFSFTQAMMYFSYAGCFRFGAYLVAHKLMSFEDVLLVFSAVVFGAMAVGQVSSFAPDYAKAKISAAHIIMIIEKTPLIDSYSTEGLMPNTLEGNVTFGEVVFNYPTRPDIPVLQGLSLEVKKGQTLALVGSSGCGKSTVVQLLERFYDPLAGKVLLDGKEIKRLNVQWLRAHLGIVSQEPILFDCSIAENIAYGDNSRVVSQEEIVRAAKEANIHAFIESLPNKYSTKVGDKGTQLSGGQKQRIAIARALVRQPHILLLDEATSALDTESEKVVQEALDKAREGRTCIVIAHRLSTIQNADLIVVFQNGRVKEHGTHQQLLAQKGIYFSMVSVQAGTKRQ
ABCB1 single pt: ABCB1 efflux pump inhibitors, confirmation, cell-based, single point, ABCG2 counter-screen; inhibition, % at 6.6 µM; actives 7% (n = 270); AID 1451, 2008; shares compounds with ABCG2 block; CCRF-Adr cells, JC-1 efflux, flow cytometry;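 active means inhibition of pump activity above 50%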;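 further: 0% = DMSO and 100% = nicardipine full pump inhibition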
ABCG2 single pt: ABCG2 efflux pump inhibitors, confirmation, single point, IgMXP3 cells, ABCB1 counter-screen paired; inhibition, % at 6.6 µM; actives 6% (n = 270); JC-1 efflux, flow cytometry; shares compounds with ABCG2 block;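 active means inhibition above 50%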;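 further: 0% = DMSO wells and 100% = nicardipine pump inhibitor wells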
IgMXP3 fluor: compound autofluorescence in ABCG2-expressing IgMXP3 cells, confirmation, artefact control for ABC transporter inhibitor project, cell-based, 488/530 nm, flow cytometry | shares compounds with ABCG2 block | compound autofluorescence 488/530 nm; active compounds read high | fluorescence at 6.6 µM | actives 30% (n = 270) | AID 1480, 2009;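 active means fluorescence in ABCG2-expressing cells above the plate's control-well mean plus 3 SD, cut at about 15 in these data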;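 further: median cell fluorescence with compound minus that of DMSO-treated control cells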
CCRF-Adr fluor: compound autofluorescence in ABCB1-expressing CCRF-Adr cells, confirmation, artefact control for ABC transporter inhibitor project, cell-based, 488/530 nm, flow cytometry; actives 30% (n = 270); compound autofluorescence 488/530 nm; active compounds read high; fluorescence at 6.6 µM; shares compounds with ABCG2 block; AID 1483, 2009;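 active means fluorescence beyond the plate control mean plus 3 SD, with a fluorescence-to-maximum score over 2, cut at about 25 in these data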
Active calls of the source: *.

For CC(=O)Nc1ccc(Nc2ccc(S(=O)(=O)C(F)(F)F)cc2[N+](=O)[O-])cc1 the results were PKD1 inh 9, MT stabilize HCS 8, bCat nuc transl -2, ABCG2 block 92*, ABCB1 inh 1, ABCB1 single pt 1, ABCG2 single pt 55*, IgMXP3 fluor -2.2 and CCRF-Adr fluor -4.4.
`CCN(CC)c1nc(-c2cccc(OC)c2O)nc2ccccc12` gave PKD1 inh 5, MT stabilize HCS 4, bCat nuc transl 0, ABCG2 block 83*, ABCB1 inh 8, ABCB1 single pt 25, ABCG2 single pt 24, IgMXP3 fluor 17* and CCRF-Adr fluor 108*.
For O=[N+]([O-])c1ccccc1-c1nc(-c2ccc(Br)o2)no1 the results were PKD1 inh -2, MT stabilize HCS 3, bCat nuc transl -1, ABCG2 block 90*, ABCB1 inh 2, ABCB1 single pt 2, ABCG2 single pt 28, IgMXP3 fluor -0.34 and CCRF-Adr fluor 0.61.
CCOC(=O)c1oc2ccc(S(=O)(=O)n3nc(-c4ccc(C)cc4)cc3N)cc2c1C was read as PKD1 inh 11, MT stabilize HCS 6, ABCG2 block -1 and ABCB1 inh 0.
Screening O=Cc1c(Cl)[nH]c(=O)n1-c1ccccc1 returned PKD1 inh 2, MT stabilize HCS 2, bCat nuc transl 0, ABCG2 block 104*, ABCB1 inh 4, ABCB1 single pt 2, ABCG2 single pt 4, IgMXP3 fluor -0.84 and CCRF-Adr fluor -0.94.
O=C(CSc1n[nH]c(-c2ccc(S(=O)(=O)N3CCCCC3)cc2)n1)Nc1nccs1 was read as PKD1 inh -1, MT stabilize HCS 6, bCat nuc transl 8, ABCG2 block 1 and ABCB1 inh 0.
CN(C)S(=O)(=O)c1ccc(-c2csc(N/N=C/c3ccc(O)cc3)n2)cc1 was read as bCat nuc transl 1.
`CC(=O)Nc1ccc(C(=O)OCC(=O)c2cccc([N+](=O)[O-])c2)cc1` gave PKD1 inh -3, MT stabilize HCS 4, bCat nuc transl 0, ABCG2 block 82*, ABCB1 inh 0, ABCB1 single pt 0, ABCG2 single pt 46, IgMXP3 fluor -1.6 and CCRF-Adr fluor -4.8.
For O=c1[nH]c2cc(Cl)ccc2n1-c1ccccc1 the results were PKD1 inh 3, MT stabilize HCS 3, bCat nuc transl 1, ABCG2 block 6 and ABCB1 inh 1.
CC1C/C(=C/c2cccn2C)C(=O)/C(=C/c2cccn2C)C1 (configuration not stated) was read as PKD1 inh -14, MT stabilize HCS 1, ABCG2 block 11 and ABCB1 inh 5.
Screening COc1ccc2nc(SCc3ccccc3C)nc(C)c2c1 returned PKD1 inh -8, MT stabilize HCS 10, bCat nuc transl 0, ABCG2 block 90*, ABCB1 inh 2, ABCB1 single pt 6, ABCG2 single pt 45, IgMXP3 fluor 16* and CCRF-Adr fluor 7.1.
O=C(c1ccccc1)c1ccc(N2CCOCC2)c(NC(=O)c2ccco2)c1 was read as PKD1 inh -3, MT stabilize HCS 2, ABCG2 block 81*, ABCB1 inh 4, ABCB1 single pt 0, ABCG2 single pt 47, IgMXP3 fluor 0.46 and CCRF-Adr fluor 33*.
`CCOC(=O)Cc1csc(NC(=O)/C=C/c2ccc(Cl)cc2)n1` gave bCat nuc transl 1.
